Laboratory results taken from ChEMBL document CHEMBL1123921, “Quinolonecarboxylic acids. 2. Synthesis and antibacterial evaluation of 7-oxo-2,3-dihydro-7H-pyrido[1,2,3-de][1,4]benzothiazine-6-carboxylic acids” (J Med Chem, 1987).
In brackets after ≈: the same amount, converted by molar mass.

Tests used:
[1] = Total clearance was determined in rat at 10 mg/kg intraperitoneal dosage; type: ADME, organism-based; design: dose 10 mg/kg, route intraperitoneal; conditions: in vivo, ip, read-out: Clearance (converted)
Procedure, shortened: (§1)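 Fasted male Wistar rats (180–230 g) given the drug ip in carboxymethyl cellulose. Plasma and urine extracted with CHCl₃ from citrate buffer pH 6.2 with internal standard. Analysis by reverse-phase C-18 HPLC, 0.1% AcOH/MeOH gradient, 245 nm UV. Urinary clearance and total clearance derived as pharmacokinetic parameters.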

[2] = Urinary clearance was determined in rat at 10 mg/kg intraperitoneal dosage; type: ADME, organism-based; design: dose 10 mg/kg, route intraperitoneal; conditions: urine, ip, read-out: CL_renal (converted); procedure, shortened: as §1
[3] = Urinary clearance was determined in rat at 25 mg/kg os dosage; type: ADME, organism-based; design: dose 25 mg/kg; conditions: urine, po, read-out: CL_renal (converted)
Procedure, shortened: (§2)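 Fasted male Wistar rats (180–230 g) dosed orally, suspended in carboxymethyl cellulose. Plasma and urine assayed by HPLC: sample plus internal standard and citrate buffer (0.1 M, pH 6.2), extracted into CHCl₃, dried, redissolved in MeOH. Separation on C-18 with 0.1% AcOH/MeOH gradient, UV detection at 245 nm.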

[4] = Peak plasma concentration at a dose of 100 mg/kg, os route in rat suspended in carboxymethyl cellulose (CMC); type: ADME, organism-based; design: dose 100 mg/kg; conditions: po, read-out: Activity; procedure, shortened: as §2
[5] = Peak plasma concentration at a dose of 20 mg/kg, oral route in monkey (Macaca fascicularis) suspended in carboxymethyl cellulose (CMC);Range is between (5.5-6); type: ADME, organism-based; design: dose 20 mg/kg, route oral; conditions: cynomolgus monkey, read-out: Activity
Procedure, shortened: (§3)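 Four male beagle dogs or two Macaca fascicularis monkeys dosed orally, suspended in carboxymethyl cellulose. Venous blood collected into heparinized tubes and plasma separated by low-speed centrifugation. Urine gathered in metabolic cages. Unchanged drug measured by C-18 HPLC (extraction, UV 245 nm).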

[6] = Half life period was determined for the compound at 200 mg/kg concentration, oral route in human; type: ADME, organism-based; design: dose 200 mg/kg, route oral; conditions: in vivo
Procedure, shortened: (§4)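 Four healthy volunteers of both sexes took oral capsules (100 mg units) at three dose levels. Venous blood drawn into heparinized tubes and plasma obtained by low-speed centrifugation. Urine collected. Unchanged drug in plasma and urine determined by C-18 HPLC after CHCl₃ extraction, with UV detection at 245 nm.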

[7] = Half life period was determined for the compound at 400 mg/kg concentration, oral route in human; type: ADME, organism-based; design: dose 400 mg/kg, route oral; conditions: in vivo; procedure, shortened: as §4
Rattus norvegicus = test: Volume of distribution at a dose of 25 mg/kg, intraperitoneal route in rat suspended in carboxymethyl cellulose (CMC); type: ADME, organism-based; design: dose 25 mg/kg, route intraperitoneal; conditions: in vivo, ip; procedure, shortened: as §1
[8] = Time taken for peak plasma concentration at a dose of 100 mg/kg, oral route in human; type: ADME, organism-based; design: dose 100 mg/kg, route oral; procedure, shortened: as §4
[9] = Time taken for peak plasma concentration at a dose of 100 mg/kg, os route in rat suspended in carboxymethyl cellulose (CMC); type: ADME, organism-based; design: dose 100 mg/kg; conditions: po; procedure, shortened: as §2
[10] = Time taken for peak plasma concentration at a dose of 20 mg/kg, oral route in dog(beagle) suspended in carboxymethyl cellulose (CMC); type: ADME, organism-based, Canis lupus familiaris; design: dose 20 mg/kg, route oral; procedure, shortened: as §3
[11] = Half life period was determined for the compound at 10 mg/kg concentration, intraperitoneal route; conditions: in vivo, ip
[12] = Half life period was determined for the compound at 100 mg/kg concentration, os route; conditions: in vivo, po
[13] = Urinary excretion for the compound was evaluated as percent dose excreted at 50 mg/kg os dosage; type: ADME, organism-based; design: dose 50 mg/kg; conditions: urine, po; procedure, shortened: as §2
[14] = Urinary excretion for the compound was evaluated as percent dose excreted at 10 mg/kg intraperitoneal dosage; type: ADME, organism-based; design: dose 10 mg/kg, route intraperitoneal; conditions: urine, ip; procedure, shortened: as §1
[15] = Urinary excretion for the compound was evaluated as percent dose excreted at 200 mg/kg oral dosage in human; type: ADME, organism-based; design: dose 200 mg/kg, route oral; conditions: urine; procedure, shortened: as §4
[16] = Peak plasma concentration at a dose of 100 mg/kg, oral route in human; type: ADME, organism-based; design: dose 100 mg/kg, route oral; conditions: read-out: Activity; procedure, shortened: as §4
[17] = Peak plasma concentration at a dose of 400 mg/kg, oral route in human; type: ADME, organism-based; design: dose 400 mg/kg, route oral; conditions: read-out: Activity; procedure, shortened: as §4
[18] = Urinary excretion for the compound was evaluated as percent dose excreted at 25 mg/kg intraperitoneal dosage; type: ADME, organism-based; design: dose 25 mg/kg, route intraperitoneal; conditions: urine, ip; procedure, shortened: as §1
[19] = Urinary excretion for the compound was evaluated as percent dose excreted at 25 mg/kg os dosage; type: ADME, organism-based; design: dose 25 mg/kg; conditions: urine, po; procedure, shortened: as §2
[20] = Urinary excretion for the compound was evaluated as percent dose excreted at 20 mg/kg oral dosage in dog (beagle);Range is between (8-10).; type: ADME, organism-based, Canis lupus familiaris; design: dose 20 mg/kg, route oral; conditions: urine; procedure, shortened: as §3
[21] = Time taken for peak plasma concentration at a dose of 25 mg/kg, os route in rat suspended in carboxymethyl cellulose (CMC); type: ADME, organism-based; design: dose 25 mg/kg; conditions: po; procedure, shortened: as §2
[22] = Time taken for peak plasma concentration at a dose of 50 mg/kg, os route in rat suspended in carboxymethyl cellulose (CMC); type: ADME, organism-based; design: dose 50 mg/kg; conditions: po; procedure, shortened: as §2
[23] = Time taken for peak plasma concentration at a dose of 20 mg/kg, oral route in monkey (Macaca fascicularis) suspended in carboxymethyl cellulose (CMC); type: ADME, organism-based; design: dose 20 mg/kg, route oral; conditions: cynomolgus monkey; procedure, shortened: as §3
[24] = Total clearance was determined in rat at 25 mg/kg intraperitoneal dosage; type: ADME, organism-based; design: dose 25 mg/kg, route intraperitoneal; conditions: in vivo, ip, read-out: Clearance (converted); procedure, shortened: as §1
[25] = Tissue levels determined 1 hr after peroral dose of 50 mg/kg in heart; conditions: po
[26] = Tissue levels determined 1 hr after peroral dose of 50 mg/kg in liver; conditions: po
[27] = Urinary clearance was determined in rat at 25 mg/kg intraperitoneal dosage; type: ADME, organism-based; design: dose 25 mg/kg, route intraperitoneal; conditions: urine, ip, read-out: CL_renal (converted); procedure, shortened: as §1
Enterobacter cloacae = test: In vitro antibacterial activity against clinical isolates of Enterobacter cloacae 041 (gram negative) by agar dilution assay.; type: functional
Procedure, shortened: (§5)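 Agar dilution on Isosensitest agar; compound incorporated by twofold serial dilution. Overnight broth cultures delivered by multipoint inoculator at 10⁵ CFU per point. Plates read after 18 h at 37 °C. MIC taken as the lowest concentration giving complete growth inhibition.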

Klebsiella pneumoniae = test: In vitro antibacterial activity against clinical isolates of Klebsiella pneumoniae-4 (gram negative) by agar dilution assay.; type: functional; procedure, shortened: as §5
Staphylococcus aureus = test: In vitro antibacterial activity against clinical isolates of Staphylococcus aureus 18773 (gram-positive) by agar dilution assay.; type: functional; procedure, shortened: as §5
[28] = Ratio of tissue (liver) levels to plasma levels after 1 hr of treatment; type: ADME
Procedure, shortened: (§6)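 Male Wistar rats received 50 mg/kg po and were killed at 1 and 15 h. Tissue homogenates and plasma extracted with CHCl₃ after adding internal standard and pH 6.2 citrate buffer. Drug quantified by C-18 HPLC with UV at 245 nm. Tissue level divided by plasma level.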

[29] = Ratio of tissue (heart) levels to plasma levels after 1 hr of treatment; type: ADME; procedure, shortened: as §6
[30] = Ratio of tissue (kidney) levels to plasma levels after 15 hr of treatment; type: ADME; procedure, shortened: as §6
[31] = Ratio of urinary excretion after os administration to ip administration; type: ADME, organism-based, Urine; conditions: in vivo
Procedure, shortened: (§7)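 Fasted male Wistar rats (180–230 g), drug suspended in carboxymethyl cellulose, given orally or ip. Plasma (heparinized) and urine from metabolic cages were sampled at various times. The unchanged drug was measured by HPLC after CHCl3 extraction at pH 6.2 with an internal standard, on a C-18 column with an AcOH/MeOH gradient and UV detection at 245 nm. Interassay and intraassay variability was about 10%.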

[32] = Ratio of AUC from os administration to AUC from ip administration at a dose of 25 mg/kg; type: ADME, organism-based; design: dose 25 mg/kg, route intraperitoneal; conditions: in vivo; procedure, shortened: as §7
[33] = Half life period was determined for the compound at 20 mg/kg concentration, oral route in dog(beagle); type: ADME, organism-based, Canis lupus familiaris; design: dose 20 mg/kg, route oral; conditions: in vivo; procedure, shortened: as §3
in vivo [34] = conditions: liver, po, 50 mg/kg
in vivo [35] = conditions: heart, po, 50 mg/kg

In the case of `CN1CCN(c2c(F)cc3c(=O)c(C(=O)O)cn4c3c2SCC4)CC1` [RUFLOXACIN], the CL/F [1] is reported as 4.22 mL/min/kg, the CL renal [2] is reported as 0.75 mL/min/kg and the CL renal [3] is reported as 1.21 mL/min/kg. The Cmax [4] was 21000 ng/mL, the Cmax [5] was 5500 ng/mL and the half-life [6] was 35 h. The half-life [7] was 32 h, the Vd (Rattus norvegicus) was 3 L/kg and the Tmax [8] was 4 h. It also gave a Tmax [9] of 1 h, a Tmax [10] of 4 h and a half-life [11] of 9.9 h. The half-life [12] was 8.7 h, the dose excreted [13] was 16.7% and the dose excreted [14] was 26%. For the same compound, the dose excreted [15] was 55%, the Cmax [16] was 1870 ng/mL and the Cmax [17] was 2730 ng/mL. For the same compound, the dose excreted [18] was 22.2%, the dose excreted [19] was 24.5% and the dose excreted [20] was 8%. For the same compound, the Tmax [21] was 1 h, the Tmax [22] was 1 h and the Tmax [23] was 2 h. The CL/F [24] was 4.18 mL/min/kg, the concentration at 1 h [25] was 31000 ng/mL and the concentration at 1 h [26] was 80000 ng/mL. It also gave a CL renal [27] of 0.79 mL/min/kg, an MIC (Enterobacter cloacae) of less than 0.39 µg/mL and an MIC (Klebsiella pneumoniae) of less than 0.39 µg/mL. The MIC (Staphylococcus aureus) was 0.78 µg/mL (≈ 2.15 µM), the Kp at 1 h [28] was 8 and the Kp at 1 h [29] was 3. The Kp at 15 h [30] was 2.7, the Ratio [31] was 0.91 and the Ratio [32] was 0.85. For the same compound, the half-life [33] was 12 h, the concentration at 15 h (in vivo [34]) was 11000 ng/mL and the concentration at 15 h (in vivo [35]) was 5000 ng/mL.
